# Source: PubChem BioAssay AID488936 (Broad Institute, 2010)
# Activity calls are given as the source filed them.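 How the source made its calls: active means compounds lowering caspase luminescence whose fitted AC50 is at most ten times their top valid dose; inconclusive means flat partial inhibition or a poor quality curve fit; inactive means the rest.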
# Assay: reduction of caspase-3/7 signal in INS-1E – INS-1E rat cells, dry powder, set 2, orthogonal assay for beta-cell apoptosis inhibitor project, dose response (AID 488936)
# Details: INS-1E cytokine-induced caspase-3/7 luminescence, 48 h; at 12 µM (top of the series)
# Procedure, shortened: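 Assay system: rat INS-1E insulinoma cells; Reagent: IFN-gamma, TNF-alpha and IL-1β cytokine cocktail; Control set: SAHA positive control; Measure: IC50 of caspase-3/7 activity from concentration-response curve; Detection: Luciferase-based luminescence, Caspase-Glo 3/7 reagent; Times: 48 h cytokine and compound exposure, 1 h detection.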
row,Compound,"activity change, negative = inhibition"
1,COc1ccc(S(=O)(=O)N(C)C[C@@H]2Oc3c(NC(=O)Nc4cccc5ccccc45)cccc3C(=O)N([C@@H](C)CO)C[C@H]2C)cc1C,-20.2% (inactive)

# Same assay, conditions: INS-1E cytokine-induced caspase-3/7 luminescence, 48 h; at 23.5 µM (top of the series)
row,Compound,"activity change, negative = inhibition"
1,COc1ccc(S(=O)(=O)N(C)C[C@@H]2Oc3c(NC(=O)Nc4ccc(F)cc4)cccc3C(=O)N([C@@H](C)CO)C[C@H]2C)cc1,-9.69% (inactive)
2,Cc1ccc(S(=O)(=O)N(C)C[C@@H]2Oc3c(NC(=O)Nc4cccc5ccccc45)cccc3C(=O)N([C@H](C)CO)C[C@H]2C)cc1,-12.7% (inactive)

# Same assay, conditions: INS-1E cytokine-induced caspase-3/7 luminescence, 48 h; at 26 µM (top of the series)
row,Compound,"activity change, negative = inhibition"
1,COc1ccc(S(=O)(=O)N(C)C[C@@H]2Oc3c(NS(C)(=O)=O)cccc3C(=O)N([C@@H](C)CO)C[C@H]2C)cc1,-6.62% (inactive)
2,COc1ccc(S(=O)(=O)N(C)C[C@@H]2Oc3c(NC(=O)NC(C)C)cccc3C(=O)N([C@@H](C)CO)C[C@H]2C)cc1,-8.08% (inactive)
3,COc1ccc(S(=O)(=O)N(C)C[C@@H]2Oc3c(NC(=O)c4nc5ccccc5s4)cccc3C(=O)N([C@@H](C)CO)C[C@H]2C)cc1,-4.53% (inactive)
4,COc1ccc(S(=O)(=O)Nc2cccc3c2O[C@@H](CN(C)S(=O)(=O)c2ccc(OC)cc2)[C@H](C)CN([C@@H](C)CO)C3=O)cc1,-1.2% (inactive)
5,COc1ccccc1S(=O)(=O)N(C)C[C@@H]1Oc2c(NC(=O)Nc3cccc4ccccc34)cccc2C(=O)N([C@@H](C)CO)C[C@H]1C,-13% (inactive)
6,C[C@@H]1CN([C@@H](C)CO)C(=O)c2cccc(NC(=O)Nc3cccc4ccccc34)c2O[C@H]1CN(C)S(C)(=O)=O,-7.6% (inactive)
7,COc1ccc(S(=O)(=O)N(C)C[C@@H]2Oc3c(NC(=O)c4cccc5ccccc45)cccc3C(=O)N([C@@H](C)CO)C[C@H]2C)cc1,-10.7% (inactive)
8,COc1ccc(S(=O)(=O)N(C)C[C@@H]2Oc3c(NC(=O)c4cnccn4)cccc3C(=O)N([C@@H](C)CO)C[C@H]2C)cc1,-2.35% (inactive)
9,COc1ccc(S(=O)(=O)N(C)C[C@@H]2Oc3c(NC(=O)c4ccncc4)cccc3C(=O)N([C@@H](C)CO)C[C@H]2C)cc1,-4.94% (inactive)
10,C[C@@H]1CN([C@@H](C)CO)C(=O)c2cccc(NC(=O)Nc3ccccc3)c2O[C@H]1CN(C)S(=O)(=O)c1ccc(F)cc1,-13.5% (inactive)
11,COc1ccc(S(=O)(=O)N(C)C[C@@H]2Oc3c(NS(=O)(=O)c4ccccc4)cccc3C(=O)N([C@@H](C)CO)C[C@H]2C)cc1,-6.46% (inactive)
12,C[C@@H]1CN([C@@H](C)CO)C(=O)c2cccc(NC(=O)Nc3cccc4ccccc34)c2O[C@H]1CN(C)S(=O)(=O)c1cn(C)cn1,-1.53% (inactive)
13,Cc1ccc(S(=O)(=O)N(C)C[C@@H]2Oc3c(NC(=O)Nc4ccc(F)cc4)cccc3C(=O)N([C@H](C)CO)C[C@H]2C)cc1,-5.96% (inactive)
14,COc1ccc(S(=O)(=O)N(C)C[C@@H]2Oc3c(NC(=O)Nc4ccc5c(c4)OCO5)cccc3C(=O)N([C@@H](C)CO)C[C@H]2C)cc1,-4.99% (inactive)
15,C[C@@H]1CN([C@@H](C)CO)C(=O)c2cccc(NC(=O)Nc3cccc4ccccc34)c2O[C@H]1CN(C)C(=O)Nc1ccc(F)cc1,19.9% (inactive)
16,C[C@@H]1CN([C@H](C)CO)C(=O)c2cccc(NC(=O)Nc3ccc(F)cc3)c2O[C@H]1CN(C)S(=O)(=O)c1ccc(Cl)cc1,10.4% (inactive)
17,COc1ccc(S(=O)(=O)N(C)C[C@@H]2Oc3c(NC(=O)Nc4ccccc4)cccc3C(=O)N([C@H](C)CO)C[C@H]2C)cc1,-7.43% (inactive)
18,C[C@@H]1CN([C@@H](C)CO)C(=O)c2cccc(NC(=O)Nc3cccc4ccccc34)c2O[C@H]1CN(C)S(=O)(=O)c1ccc(Cl)cc1,6.46% (inactive)
19,COc1ccc(S(=O)(=O)N(C)C[C@@H]2Oc3c(NC(=O)Nc4ccc(C(F)(F)F)cc4)cccc3C(=O)N([C@@H](C)CO)C[C@H]2C)cc1,13.3% (inactive)

row,Compound,"activity change, negative = inhibition"
1,COc1ccc(S(=O)(=O)N(C)C[C@@H]2Oc3c(NC(=O)Nc4c(C)noc4C)cccc3C(=O)N([C@@H](C)CO)C[C@H]2C)cc1,-11.7% (inactive)
2,COc1ccc(S(=O)(=O)N(C)C[C@H]2Oc3c(NC(=O)Nc4cccc5ccccc45)cccc3C(=O)N([C@@H](C)CO)C[C@@H]2C)cc1,-9.65% (inactive)
3,C[C@@H]1CN([C@@H](C)CO)C(=O)c2cccc(NC(=O)Nc3cccc4ccccc34)c2O[C@H]1CN(C)S(=O)(=O)c1cccs1,4.63% (inactive)
4,CNC[C@@H]1Oc2c(NC(=O)Nc3cccc4ccccc34)cccc2C(=O)N([C@@H](C)CO)C[C@H]1C,-6.33% (inactive)
5,COc1ccc(S(=O)(=O)N(C)C[C@@H]2Oc3c(NC(=O)Nc4cccc5ccccc45)cccc3C(=O)N([C@@H](C)CO)C[C@H]2C)cc1Cl,12.6% (inactive)
6,C[C@@H]1CN([C@@H](C)CO)C(=O)c2cccc(NC(=O)Nc3cccc4ccccc34)c2O[C@H]1CN(C)C(=O)NC1CCCCC1,27.4% (inactive)
7,COc1ccc(S(=O)(=O)N(C)C[C@@H]2Oc3c(NC(=O)C4CCCCC4)cccc3C(=O)N([C@@H](C)CO)C[C@H]2C)cc1,-7.12% (inactive)
8,N#Cc1ccc2cc(Br)c(C(F)(F)P(=O)(O)O)cc2c1,-14.1% (inactive)
9,C[C@@H]1CN([C@H](C)CO)C(=O)c2cccc(NC(=O)Nc3ccccc3)c2O[C@H]1CN(C)S(=O)(=O)c1ccc(F)cc1,-4.27% (inactive)
10,COc1ccc(S(=O)(=O)N(C)C[C@@H]2Oc3c(NC(=O)Nc4cccc5ccccc45)cccc3C(=O)N([C@@H](C)CO)C[C@H]2C)c(OC)c1,-12.9% (inactive)
11,Cc1ccc(S(=O)(=O)N(C)C[C@@H]2Oc3c(NC(=O)Nc4ccc(F)cc4)cccc3C(=O)N([C@@H](C)CO)C[C@H]2C)cc1,-11% (inactive)
12,C[C@@H]1CN([C@@H](C)CO)C(=O)c2cccc(NC(=O)Nc3cccc4ccccc34)c2O[C@H]1CN(C)S(=O)(=O)c1ccc(OC(F)(F)F)cc1,100% (inactive)
13,C[C@@H]1CN([C@@H](C)CO)C(=O)c2cccc(NC(=O)Nc3ccc(F)cc3)c2O[C@H]1CN(C)S(=O)(=O)c1ccc(Cl)cc1,-5.69% (inactive)
14,C[C@@H]1CN([C@@H](C)CO)C(=O)c2cccc(NC(=O)Nc3cccc4ccccc34)c2O[C@H]1CN(C)S(=O)(=O)c1ccccc1F,21.8% (inactive)
15,C[C@@H]1CN([C@@H](C)CO)C(=O)c2cccc(NC(=O)Nc3cccc4ccccc34)c2O[C@H]1CN(C)S(=O)(=O)c1ccccc1,6.84% (inactive)
16,Cc1ccc(S(=O)(=O)N(C)C[C@@H]2Oc3c(NC(=O)Nc4cccc5ccccc45)cccc3C(=O)N([C@@H](C)CO)C[C@H]2C)cc1,11.5% (inactive)
17,Cc1ccc(S(=O)(=O)N(C)C[C@@H]2Oc3c(NC(=O)Nc4ccccc4)cccc3C(=O)N([C@H](C)CO)C[C@H]2C)cc1,-10.7% (inactive)
18,COc1ccc(S(=O)(=O)N(C)C[C@@H]2Oc3c(NS(=O)(=O)c4ccc(F)cc4)cccc3C(=O)N([C@@H](C)CO)C[C@H]2C)cc1,-9.27% (inactive)
